# Bioassay records from PubChem.
# Shown are actives, neighbours in structure and some others; about 9.4% of the full set was active somewhere.
# Mdm2 MdmX PPI: inhibitors of human Mdm2/MdmX interaction; SaOS-2 split-luciferase Mdm2/MdmX complementation, luminescence; inhibition, % at 8 µM; 3% of 330,000 active;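 active = inhibition of at least 50% at 8 µM in the primary screen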
# Target sequence (O15151 whole entry, looked up): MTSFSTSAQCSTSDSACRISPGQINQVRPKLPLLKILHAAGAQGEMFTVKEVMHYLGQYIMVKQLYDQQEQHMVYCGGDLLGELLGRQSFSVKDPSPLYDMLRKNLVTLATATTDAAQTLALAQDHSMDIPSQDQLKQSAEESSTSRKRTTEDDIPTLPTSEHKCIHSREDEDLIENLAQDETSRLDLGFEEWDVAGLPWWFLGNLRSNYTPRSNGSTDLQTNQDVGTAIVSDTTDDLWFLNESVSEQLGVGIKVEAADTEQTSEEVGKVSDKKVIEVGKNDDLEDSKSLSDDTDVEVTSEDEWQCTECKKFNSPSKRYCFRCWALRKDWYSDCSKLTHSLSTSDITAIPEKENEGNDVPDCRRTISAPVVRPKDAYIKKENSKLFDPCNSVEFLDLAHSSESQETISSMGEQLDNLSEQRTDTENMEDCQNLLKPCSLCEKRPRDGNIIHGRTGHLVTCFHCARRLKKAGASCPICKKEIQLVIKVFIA
# Target sequence (Q00987 whole entry, looked up): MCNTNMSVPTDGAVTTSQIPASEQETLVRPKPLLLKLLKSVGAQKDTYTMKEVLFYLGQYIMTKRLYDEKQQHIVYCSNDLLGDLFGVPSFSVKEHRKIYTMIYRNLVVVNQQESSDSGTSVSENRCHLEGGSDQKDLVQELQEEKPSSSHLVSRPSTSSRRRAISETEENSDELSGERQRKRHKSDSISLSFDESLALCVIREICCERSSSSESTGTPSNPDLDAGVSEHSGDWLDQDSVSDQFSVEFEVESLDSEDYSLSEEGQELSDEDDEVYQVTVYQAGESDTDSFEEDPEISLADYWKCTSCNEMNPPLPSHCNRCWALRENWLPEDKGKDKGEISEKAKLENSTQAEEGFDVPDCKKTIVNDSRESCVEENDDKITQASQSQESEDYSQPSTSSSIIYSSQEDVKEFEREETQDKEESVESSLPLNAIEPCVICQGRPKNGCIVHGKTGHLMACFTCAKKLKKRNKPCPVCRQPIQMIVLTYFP
# CSC inhib: cancer stem cell inhibition | 1.1% of 300,000 active | AID 2717 | cancer stem cell-like cells viability, luminescence | inhibition, % at 7.5 µM; in the data active = inhibition above about 75%; tested in HMLE shEcad cells
# T cruzi inh: blocks replication of Trypanosoma cruzi. T. cruzi beta-gal in NIH3T3, luminescence, 90 h. inhibition, % (test concentration not listed). 1.4% of 300,000 active;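 active = mean inhibition across valid replicates above about 55%, limit read from the data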;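 also: signal also drops with host cell toxicity which is not excluded here; 0% = plate median of DMSO wells and 100% = zero luminescence signal; higher percent means less beta-gal luminescence so fewer parasites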
#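 compound dosing = single 50 nL compound addition per well in DMSO | material = NIH/3T3 host cells with β-galactosidase reporter T. cruzi | input = 5,000 host fibroblasts per well | timing = ≥90 h infection period, 3 h prior cell attachment | read-out basis = percent inhibition of parasite-derived β-gal signal | detection = GalScreen β-gal luminescence, detergent lysis, 60 min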
# Beta cell apopt: blocks beta cell apoptosis. protection from apoptosis, % (test concentration not listed). 0.8% of 300,000 active. AID 435005. INS-1E cytokine-induced death, ATP luminescence, 48 h; percent of positive-control rescue, neutral wells zero;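 active = Every replicate reaches about 75%, or at least half do and their mean reaches it too, limit read from the data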;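 also: 0% = cytokine-treated negative control wells and 100% = positive control rescue; higher means more ATP so stronger rescue from cytokine killing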
# Lmaj promast: reduces viability of Leishmania major promastigotes | resazurin fluorescence viability | inhibition, % at 10 µM | 9% of 200,000 active; in the data active = inhibition above about 50%;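 also: promastigotes grown with compound for 44 hours at 28 °C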
# SKKanGAS inh: inhibitors of SKKanGAS S. pyogenes growth in kanamycin (SK-promoter or general growth effect). BacTiter-Glo, 6 h. inhibition, % at 7.5 µM. 1.3% of 300,000 active;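 active = mean replicate score, as percent of positive control median, at least 50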;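 also: strain carries kanamycin resistance gene driven by streptokinase promoter and grows in 40 µg/ml kanamycin; loss of luminescence reflects streptokinase promoter inhibition or plain growth inhibition; 0% = median of DMSO wells and 100% = positive control at its reference dose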
# Mdm2-MdmX conf: confirmation of human Mdm2/MdmX interaction inhibitors | shares compounds with Mdm2 MdmX PPI | Mdm2-MdmX binding, luminescent assay | inhibition, % at 8 µM | 55% of 10,000 active | AID 489028; in the data active = inhibition above about 40%
# Full FLuc ctr: full-length luciferase inhibition in Mdm2/MdmX counter-screen. shares compounds with Mdm2 MdmX PPI. SaOS-2 full-length luciferase counterscreen, luminescence. inhibition, % at 8 µM. 77% of 6,200 active;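 active = mean inhibition at 8 µM reaching about 37%, which flags the compound as non-specific, limit read from the data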;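 also: p53-null SaOS-2 cells with luciferase driven by a doxycycline-inducible promoter; compound on cells about two nights before reading with doxycycline added after day one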
# * marks the source's active call; other numbers are inactive results; . = no result shown.
SMILES,Mdm2 MdmX PPI,CSC inhib,T cruzi inh,Beta cell apopt,Lmaj promast,SKKanGAS inh,Mdm2-MdmX conf,Full FLuc ctr
O=c1/c(=C\c2ccc(O)cc2)sc2n1C(c1ccccc1)C(c1ccccc1)=NN=2 (centres undefined),79*,-2,15,13,28,38,43*,51*
Cc1ccc(NC(=O)CCNC(=O)c2ccc([N+](=O)[O-])cc2)cc1S(=O)(=O)N(C)C,-21,3,21,6,7,5,.,.
CCOC(=O)c1c(Nc2ccc(Cl)cc2)sc(/C=C2\C=Nc3ccccc32)c1O,64*,.,7,8,-2,9,18,.
C[C@H](NC(=O)c1ccccc1)C(=O)N1CCC2(CC1)NCCc1[nH]cnc12,27,-18,-18,-1,.,-7,.,.
Cn1cc(CN2CCC(C(=O)Nc3cccc(-c4cccc(F)c4)c3)CC2)cn1,27,-18,27,2,.,0,.,.
Cc1ccc(-c2nn3c(C)nnc3s2)cc1NCc1c(F)cccc1Cl,81*,39,20,24,6,-11,66*,57*
Cn1c(=O)c(/C(N)=N/OC(=O)c2ccccc2)cn(-c2ccccc2)c1=O,58*,-4,4,1,.,-3,25,.
O=C1C2C3C=CC(CC3)C2C(=O)N1c1cccc(Br)c1 (centres undefined),-26,21,-3,2,.,-1,.,.
O=C(CN(Cc1ccccc1F)S(=O)(=O)c1ccc(Cl)cc1)NCC1CCCO1 (centres undefined),16,-3,9,-3,.,0,.,.
O=C1C=C(c2cccc(Br)c2)C[C@@H](c2ccc(Cl)cc2)C1,9,.,.,-6,.,.,.,.
CCCn1c(N)c(N(CCOC)C(=O)CSCC(=O)Nc2ccc(OC)cc2)c(=O)[nH]c1=O,2,-16,-6,-13,.,1,.,.
CCOC(=O)c1c(C)[nH]c(C(=O)CSc2nnc(-c3cccs3)n2Cc2ccccc2)c1C,65*,19,19,11,-5,13,42*,40*
CCCn1c(NC(=O)c2ccc(C)cc2)nc2ccccc21,22,25,39,34,17,44,.,.
CC(=O)Nc1ccc(C(=O)OCc2ccccc2Cl)cc1,-7,8,-7,-1,-5,4,.,.
CC(C)(C)OC(=O)N[C@H](C(=O)OC(C)(C)C)c1ccccc1,20,-7,.,-3,.,.,.,.
NC(=O)c1sc2nc3c(c(-c4cccs4)c2c1N)CCCCC3,85*,-7,19,-32,15,-3,88*,53*
CC1Cc2ccccc2N1S(=O)(=O)c1cccc(C(=O)N2Cc3ccccc3CC2C(N)=O)c1 (centres undefined),1,-30,.,4,.,.,.,.
CC(C)(C)c1nn(-c2ccccc2)c2[nH]c(=O)c(CNCc3ccc4c(c3)OCO4)cc12,92*,.,8,.,16,-4,80*,64*
O=C1CCC(c2ccccc2)(C2CCN(Cc3ccccc3)CC2)C(=O)N1 (centres undefined),-2,-13,1,-2,.,2,.,.
Cc1cc2cc(CN(Cc3ccco3)S(=O)(=O)c3c(C)ccc4nsnc34)c(=O)[nH]c2cc1C,61*,19,53,-3,76*,6,54*,54*
Nc1nnc(CCCCCc2nnc(N)s2)s1,-8,.,2,-1,-1,-3,.,.
OCCC1CN(Cc2ccc(-n3cccn3)cc2)CCN1Cc1ccccc1 (centres undefined),-9,-2,28,-10,14,-1,.,.
CCCc1nc(NCc2ccccn2)c2nnn(Cc3ccccc3F)c2n1,8,.,38,3,5,3,.,.
Cc1ccc(CSc2nc3ccccc3cc2C=O)cc1,64*,70,-15,39,96*,6,65*,80*
CCOc1ccccc1CN1CCN(C2CCOCC2)CC1CCO (centres undefined),-50,6,-13,-4,0,-3,.,.
SMILES,Mdm2 MdmX PPI,CSC inhib,T cruzi inh,Beta cell apopt,Lmaj promast,SKKanGAS inh,Mdm2-MdmX conf,Full FLuc ctr
Cc1[nH][nH]c(=O)c1/C=N/N1CCOCC1,20,3,-6,-9,-4,2,.,.
COc1ccc(/C=C2\SC(=S)N(CCCC(=O)Nc3ccccn3)C2=O)cc1OC,63*,30,24,-11,63*,24,52*,76*
CC1(C)CC(=O)C=C(c2cccc(O)c2)C1=O,-7,-4,.,-8,.,.,.,.
Cc1cccc(N2CCN(C(=O)c3ccc(Cl)c(S(=O)(=O)NCc4ccco4)c3)CC2)c1C,70*,51,25,4,42,14,74*,42*
COc1cc(CNCCO)cc(Cl)c1OCc1ccc(Cl)cc1Cl,51*,7,47,108*,100*,13,49*,85*
Cc1ccc(Cl)cc1NC1=C/C(=N\S(=O)(=O)c2cccs2)c2ccccc2C1=O,81*,101*,61*,111*,100*,95*,100*,52*
CCOC(=O)c1cnc(SCC(=O)Nc2cc(OC)cc(OC)c2)nc1N,34,1,-5,3,3,0,.,.
c1ccc(-c2noc(-c3ccc4c(c3)OCO4)n2)nc1,83*,95*,-4,74,-6,76*,86*,29
Cc1c(C)c2cccnc2c2ncccc12,85*,.,.,100*,.,.,87*,17
CCCCC(=O)/C=C/n1c(=S)oc2ccccc21,100*,16,33,10,22,-6,33,.
C=CCc1cccc(/C=N/NC(=O)c2ccc3nc[nH]c3c2)c1O,67*,94*,-1,84*,.,3,52*,26
O=[N+]([O-])c1cc(Cl)cc(/C=N\Nc2ccccn2)c1O,70*,112*,57*,109*,98*,102*,77*,55*
COc1ccc(NC(=O)Nc2cccc3c2O[C@H](CN(C)Cc2ccc(-c4ccccc4)cc2)[C@@H](C)CN([C@H](C)CO)C3=O)cc1,91*,19,.,23,.,.,63*,31
COc1ccc(C(=O)Oc2c(CN3CCOCC3)cc(Cl)c3cccnc23)cc1OC,60*,1,-5,7,97*,-4,37,.
Oc1ccccc1N1CCN(c2ncnc3scc(-c4ccccc4)c23)CC1,59*,26,0,5,.,13,30,.
